Laboratory results reported in ChEMBL document CHEMBL5661970 (Cancer Res, 2006).
Active and inactive are the calls of the source. The calls are words filed in the database; no cut-off is given here.

Tests used:
[1] = test system: SK-OV-3; experiment: Antitumor activity against human SK-OV-3 cells xenografted in gamma-irradiation induced RH-rnu/rnu athymic rat assessed as tumor growth inhibition at 0.2 mg/kg, po administered once daily for 2 weeks and measured on day 14 relative to control; format: functional; details: SK-OV-3, light or radiation study, 336 h, read-out: TGI
[2] = test system: MDA-MB-231; experiment: Antitumor activity against human MDA-MB-231 cells xenografted in gamma-irradiation induced RH-rnu/rnu athymic rat assessed as tumor growth inhibition at 1.0 mg/kg, po administered once daily for 2 weeks and measured on day 14 relative to control; format: functional; details: MDA-MB-231, light or radiation study, 336 h, read-out: TGI
Summary of the method: (§1)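 Rats were γ-irradiated with 7 Gy whole body, and 24 h later received s.c. tumor cells. Fragments (20-30 mg) from ~1,500 mm3 tumors were then implanted s.c. into irradiated athymic rats. Oral dosing at 0.2 or 1 mg/kg or vehicle ran once daily for 2 weeks from day 0. Tumors were measured with calipers twice weekly (length×width²×0.5). TGI% was taken versus vehicle on day 14 (BxPC-3: day 13), with an unpaired t test on RTV.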

[3] = test system: Calu-6; experiment: Antitumor activity against human Calu-6 cells xenografted in RH-rnu/rnu athymic rat assessed as increased pericyte coverage at 0.2 mg/kg, po administered for 14 days by immunofluorescence staining analysis relative to control; format: functional; details: time 14 day
Summary of the method: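 Calu-6 xenografted athymic rats were randomized at 273-275 mm3 and dosed orally for 2 weeks. Paraffin sections were double-stained with anti-CD31 and Cy3-anti-α-smooth muscle actin. Pericyte-associated endothelial cells were counted in six fields per tumor, with six tumors per group and Dunnett's test.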

[4] = test system: LoVo; experiment: Antitumor activity against human LoVo cells xenografted in gamma-irradiation induced RH-rnu/rnu athymic rat assessed as relative tumor volume at 1 mg/kg, po administered once daily for 2 weeks and measured on day 21; format: functional
Summary of the method: (§2)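 Tumor fragments were grown in γ-irradiated (7 Gy) athymic rats, followed by once-daily oral dosing at 1 mg/kg for 2 weeks. Tumor volume was measured with calipers as length×width²×0.5. Relative tumor volume was calculated as volume on day x divided by volume on day 0.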

[5] = test system: SK-OV-3; experiment: Antitumor activity against human SK-OV-3 cells xenografted in gamma-irradiation induced RH-rnu/rnu athymic rat assessed as tumor growth inhibition at 1.0 mg/kg, po administered once daily for 2 weeks and measured on day 14 relative to control; format: functional; details: SK-OV-3, light or radiation study, 336 h, read-out: TGI
[6] = test system: Calu-6; experiment: Antitumor activity against human Calu-6 cells xenografted in RH-rnu/rnu athymic rat assessed as decrease in capillary permeability in tumor at 0.2 mg/kg, po measured on day 13 by DCE-MRI analysis relative to control; format: functional; parameters: scale not given: the % may be the effect or the level left
[7] = test system: Calu-6; experiment: Antitumor activity against human Calu-6 cells xenografted in RH-rnu/rnu athymic rat assessed as decrease in capillary permeability in tumor at 1 mg/kg, po measured on day 2 by DCE-MRI analysis relative to control; parameters: scale not given: the % may be the effect or the level left
[8] = AUC (0-infinity) in F344/N JcL-rnu athymic rat at 1 mg/kg, po measured upto 72 hrs by HPLC-MS/MS analysis; format: ADME, organism-based; details: in vivo
Summary of the method: (§3)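 Female athymic rats, four per group, given a single oral dose suspended in 0.5% methyl cellulose in water. Tail-vein blood was drawn at set times up to 72 h. Serum was spiked with internal standard, deproteinated with acetonitrile and analysed by HPLC-MS/MS. AUCinf came from noncompartmental analysis.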

[9] = test system: ZR-75-1; experiment: Antitumor activity against human ZR-75-1 cells xenografted in gamma-irradiation induced RH-rnu/rnu athymic rat assessed as tumor growth inhibition at 0.2 mg/kg, po administered once daily for 2 weeks and measured on day 14 relative to control; format: functional; details: ZR-75-1, light or radiation study, 336 h, read-out: TGI
[10] = target: Mitogen-activated protein kinase 3 (Homo sapiens, UniProt P27361); experiment: Inhibition of ERK1 phosphorylation in bFGF-stimulated serum-starved human HUVEC cells by immunoblotting analysis; format: cell-based
Mitogen-activated protein kinase 3, sequence (P27361 whole entry): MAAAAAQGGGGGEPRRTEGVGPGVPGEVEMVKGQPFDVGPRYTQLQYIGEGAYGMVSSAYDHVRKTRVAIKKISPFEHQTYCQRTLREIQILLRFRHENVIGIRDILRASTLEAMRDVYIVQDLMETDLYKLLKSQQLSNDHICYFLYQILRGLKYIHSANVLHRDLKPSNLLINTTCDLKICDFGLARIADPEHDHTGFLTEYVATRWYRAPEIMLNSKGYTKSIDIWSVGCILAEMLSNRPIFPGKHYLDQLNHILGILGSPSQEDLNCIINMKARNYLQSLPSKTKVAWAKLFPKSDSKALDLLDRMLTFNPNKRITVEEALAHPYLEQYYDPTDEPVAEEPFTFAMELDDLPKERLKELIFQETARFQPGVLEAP

[11] = test system: LoVo; experiment: Antitumor activity against human LoVo cells xenografted in gamma-irradiation induced RH-rnu/rnu athymic rat assessed as tumor growth inhibition at 0.2 mg/kg, po administered once daily for 2 weeks and measured on day 14 relative to control; format: functional; details: light or radiation study, 336 h, read-out: TGI; summary of the method: as §1
[12] = target: Receptor tyrosine-protein kinase erbB-4 (Homo sapiens, UniProt Q15303); experiment: Inhibition of ErbB4 (unknown origin) in presence of ATP
Receptor tyrosine-protein kinase erbB-4, sequence (Q15303 whole entry): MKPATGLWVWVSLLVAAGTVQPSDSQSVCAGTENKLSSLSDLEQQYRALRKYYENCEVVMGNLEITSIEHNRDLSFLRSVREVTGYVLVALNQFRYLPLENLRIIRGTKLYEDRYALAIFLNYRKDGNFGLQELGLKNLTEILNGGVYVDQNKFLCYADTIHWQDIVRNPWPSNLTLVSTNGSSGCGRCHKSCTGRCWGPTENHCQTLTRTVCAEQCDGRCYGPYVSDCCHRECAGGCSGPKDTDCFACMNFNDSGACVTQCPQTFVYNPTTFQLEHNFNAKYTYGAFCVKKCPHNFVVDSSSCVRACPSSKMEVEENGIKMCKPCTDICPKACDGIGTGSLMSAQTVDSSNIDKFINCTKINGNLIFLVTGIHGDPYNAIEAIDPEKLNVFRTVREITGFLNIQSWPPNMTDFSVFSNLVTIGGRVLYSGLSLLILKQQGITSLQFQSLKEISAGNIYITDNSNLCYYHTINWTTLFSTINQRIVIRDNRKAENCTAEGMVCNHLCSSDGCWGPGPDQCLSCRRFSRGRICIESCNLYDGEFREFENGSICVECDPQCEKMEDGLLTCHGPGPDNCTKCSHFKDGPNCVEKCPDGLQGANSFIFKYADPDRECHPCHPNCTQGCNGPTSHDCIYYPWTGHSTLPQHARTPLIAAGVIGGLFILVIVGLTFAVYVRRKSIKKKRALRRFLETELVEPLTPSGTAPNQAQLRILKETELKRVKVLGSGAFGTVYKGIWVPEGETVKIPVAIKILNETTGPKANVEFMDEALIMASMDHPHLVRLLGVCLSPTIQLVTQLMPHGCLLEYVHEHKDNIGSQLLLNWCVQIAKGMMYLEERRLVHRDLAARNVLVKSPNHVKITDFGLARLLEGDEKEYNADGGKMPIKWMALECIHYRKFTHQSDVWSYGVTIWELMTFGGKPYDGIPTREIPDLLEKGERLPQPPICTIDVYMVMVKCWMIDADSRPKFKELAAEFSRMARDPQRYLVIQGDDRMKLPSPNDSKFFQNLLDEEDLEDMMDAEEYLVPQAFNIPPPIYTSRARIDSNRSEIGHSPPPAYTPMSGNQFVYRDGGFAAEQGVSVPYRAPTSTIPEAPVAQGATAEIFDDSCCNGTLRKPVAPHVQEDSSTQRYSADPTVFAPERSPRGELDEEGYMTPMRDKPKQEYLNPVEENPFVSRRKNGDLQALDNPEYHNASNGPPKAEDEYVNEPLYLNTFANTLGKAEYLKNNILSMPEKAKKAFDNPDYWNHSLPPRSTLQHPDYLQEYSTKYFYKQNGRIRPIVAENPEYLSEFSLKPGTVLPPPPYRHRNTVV

[13] = Antitumor activity against human CGL-9 cells xenografted in gamma-irradiation induced RH-rnu/rnu athymic rat assessed as tumor growth inhibition at 0.2 mg/kg, po administered once daily for 2 weeks and measured on day 14 relative to control; format: functional; details: CGL-9, light or radiation study, 336 h, read-out: TGI; summary of the method: as §1
[14] = test system: NCI-H460; experiment: Antitumor activity against human NCI-H460 cells xenografted in gamma-irradiation induced RH-rnu/rnu athymic rat assessed as tumor growth inhibition at 1.0 mg/kg, po administered once daily for 2 weeks and measured on day 14 relative to control; format: functional; details: NCI-H460, light or radiation study, 336 h, read-out: TGI; summary of the method: as §1
[15] = Cmax in F344/N JcL-rnu athymic rat at 0.04 mg/kg, po measured upto 72 hrs by HPLC-MS/MS analysis; format: ADME, organism-based; details: in vivo
Summary of the method: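 Female F344/N JcL-rnu rats, four per group, single p.o. dose suspended in 0.5% methyl cellulose. Tail-vein blood sampled at set times to 72 h. Serum spiked with internal standard, deproteinated with acetonitrile, analysed by HPLC-MS/MS. Parameters derived by noncompartmental analysis.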

[16] = AUC (0-infinity) in F344/N JcL-rnu athymic rat at 0.04 mg/kg, po measured upto 72 hrs by HPLC-MS/MS analysis; format: ADME, organism-based; details: in vivo; summary of the method: as §3
[17] = Maximum concentration at steady state in F344/N JcL-rnu athymic rat at 0.2 mg/kg/day, po measured upto 72 hrs by HPLC-MS/MS analysis; format: ADME, organism-based; details: in vivo
Summary of the method: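 Steady-state serum levels for repeated oral 0.2 mg/kg daily dosing were simulated from single-dose serum data (female F344/N JcL-rnu rats, four per group, tail-vein sampling to 72 h, HPLC-MS/MS, noncompartmental analysis), not measured directly.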

[18] = test system: Calu-6; experiment: Antitumor activity against human Calu-6 cells xenografted in RH-rnu/rnu athymic rat assessed as tumor growth inhibition at 0.2 mg/kg, po administered once daily for 6 to 21 days by DCE-MRI analysis; details: time 6-21 day
[19] = test system: MDA-MB-231; experiment: Antitumor activity against human MDA-MB-231 cells xenografted in gamma-irradiation induced RH-rnu/rnu athymic rat assessed as relative tumor volume at 1 mg/kg, po administered once daily for 2 weeks and measured on day 7; format: functional; summary of the method: as §2
[20] = test system: A549; experiment: Antitumor activity against human A549 cells xenografted in F344/N Jcl-rnu athymic rat assessed as reduction in number of CD31-positive cells in viable regions of tumor at 0.2 mg/kg, po administered once daily for 7 days by immunofluorescence staining analysis relative to control; details: time 7 day
[21] = test system: Calu-6; experiment: Antitumor activity against human Calu-6 cells xenografted in RH-rnu/rnu athymic rat assessed as capillary permeability in tumor measured on day 21 by DCE-MRI analysis; format: functional, cell-based

`COc1cc2nccc(Oc3ccc(NC(=O)Nc4cc(C)on4)c(Cl)c3)c2cc1OC` [TIVOZANIB] gave an inhibition in vivo at 0.2 mg/kg [1] of 93.4%, an inhibition in vivo at 1 mg/kg [2] of over 100% and an Activity [3] of 29.6%. The Activity [4] was 0.85, the inhibition in vivo at 1 mg/kg [5] was 99.2% and the Activity [6] was 45%. It also gave an Activity [7] of 55%, an AUC(0-inf) [8] of 7640 ng·h/mL and an inhibition in vivo at 0.2 mg/kg [9] of 77.2%. For the same molecule, the inhibition [10] was “inactive”, the inhibition in vivo at 0.2 mg/kg [11] was 60.3% and the IC50 [12] was over 1000 nM. The inhibition in vivo at 0.2 mg/kg [13] was 46%, the inhibition in vivo at 1 mg/kg [14] was 85.9% and the Cmax [15] was 21.6 ng/mL. For the same molecule, the AUC(0-inf) [16] was 340 ng·h/mL, the Cmax [17] was 124 ng/mL and the Activity [18] was “Active”. The Activity [19] was 0.89, the Activity [20] was 20.7% and the Activity [21] was “inactive”.
